In ChEMBL document CHEMBL1165950, “Design and synthesis of new potent anticancer pyrazoles with high FLT3 kinase inhibitory selectivity” (Bioorg Med Chem, 2010):

Key:
Format in all cases: functional
SW-620 = assay: Cytotoxicity against human SW620 cells assessed as cell growth at 10 uM; conditions: read-out: Activity
Procedure, shortened: (§1)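 NCI-60 screen: cells grown in RPMI 1640 with 5% FBS and 2 mM L-glutamine, plated at 5000–40,000 cells/well according to doubling time, and preincubated 24 h at 37 °C, 5% CO2. The single 10 µM dose (DMSO stock) was added, then incubated 48 h. Cells were TCA-fixed and stained with 0.4% SRB, read at 515 nm, and growth % calculated against time-zero and control plates.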

SF-268 [1] = assay: Cytotoxicity against human SF268 cells assessed as cell growth at 0.01 uM after 48 hrs by sulforhodamine B assay; conditions: SF-268, 48 h, read-out: Activity
U-251 = assay: Cytotoxicity against human U251 cells assessed as cell growth at 1 uM after 48 hrs by sulforhodamine B assay; conditions: U-251, 48 h, read-out: Activity
UACC-257 = assay: Cytotoxicity against human UACC257 cells assessed as cell growth at 100 nM after 48 hrs by sulforhodamine B assay; conditions: UACC-257, 48 h, read-out: Activity
NCI-H522 = assay: Cytotoxicity against human NCI-H522 cells assessed as cell growth at 0.01 uM after 48 hrs by sulforhodamine B assay; conditions: NCI-H522, 48 h, read-out: Activity
IGROV-1 [2] = assay: Cytotoxicity against human IGROV1 cells assessed as cell growth at 1 uM after 48 hrs by sulforhodamine B assay; conditions: IGROV-1, 48 h, read-out: Activity
HL-60(TB) = assay: Cytotoxicity against human HL-60(TB) cells assessed as cell growth at 0.01 uM after 48 hrs by sulforhodamine B assay; conditions: HL-60, 48 h, read-out: Activity
Procedure, shortened: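 NCI 60-cell panel. Cells are grown in RPMI 1640 with 5% FBS and 2 mM L-glutamine, seeded at 5000–40,000 cells/well according to doubling time, and preincubated 24 h. Time-zero plates are TCA-fixed. Compound from DMSO stock is given at five 10-fold or 1/2-log concentrations for 48 h at 37 °C, 5% CO2. Suspension cells are fixed with 80% TCA (final 16%) and SRB-stained, with absorbance at 515 nm. Percent growth is derived from Tz, control and test readings.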

KM12 = assay: Cytotoxicity against human KM12 cells assessed as cell growth at 0.01 uM after 48 hrs by sulforhodamine B assay; conditions: KM12, 48 h, read-out: Activity
SNB-19 = assay: Cytotoxicity against human SNB19 cells assessed as cell growth at 100 nM after 48 hrs by sulforhodamine B assay; conditions: SNB-19, 48 h, read-out: Activity
SF-268 [3] = assay: Cytotoxicity against human SF268 cells assessed as cell growth at 10 uM after 48 hrs by sulforhodamine B assay; conditions: SF-268, 48 h, read-out: Activity
IGROV-1 [4] = assay: Cytotoxicity against human IGROV1 cells assessed as cell growth at 10 uM; conditions: read-out: Activity
Procedure, shortened: (§2)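 Single-dose NCI-60 screen at 10 µM. Cells were grown in RPMI 1640 with 5% FBS and 2 mM L-glutamine, then treated for 48 h at 37 °C. Protein was measured by SRB staining with absorbance at 515 nm. Percentage growth was recorded, and inhibition percentage was calculated as 100 minus growth percentage.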

NCI/ADR-RES [5] = assay: Cytotoxicity against human NCI/ADR-RES cells assessed as cell growth at 0.001 uM after 48 hrs by sulforhodamine B assay; conditions: read-out: Activity
NCI/ADR-RES [6] = assay: Cytotoxicity against human NCI/ADR-RES cells assessed as cell growth at 1 uM after 48 hrs by sulforhodamine B assay; conditions: read-out: Activity
EKVX [7] = assay: Cytotoxicity against human EKVX cells assessed as cell growth at 10 uM; conditions: read-out: Activity; procedure, shortened: as §2
EKVX [8] = assay: Cytotoxicity against human EKVX cells assessed as cell growth at 0.001 uM after 48 hrs by sulforhodamine B assay; conditions: read-out: Activity
[9] = Cytotoxicity against human Hs 578T cells assessed as cell growth at 100 nM after 48 hrs by sulforhodamine B assay; conditions: read-out: Activity
SK-OV-3 [10] = assay: Cytotoxicity against human SKOV3 cells assessed as cell growth at 10 uM; conditions: read-out: Activity; procedure, shortened: as §1
IGROV-1 [11] = assay: Cytotoxicity against human IGROV1 cells assessed as cell growth at 0.01 uM after 48 hrs by sulforhodamine B assay; conditions: IGROV-1, 48 h, read-out: Activity
[12] = Cytotoxicity against human Hs 578T cells assessed as cell growth at 10 uM; conditions: read-out: Activity; procedure, shortened: as §2
HCT-15 [13] = assay: Cytotoxicity against human HCT15 cells assessed as cell growth at 1 uM after 48 hrs by sulforhodamine B assay; conditions: HCT-15, 48 h, read-out: Activity
SK-OV-3 [14] = assay: Cytotoxicity against human SKOV3 cells assessed as cell growth at 0.001 uM after 48 hrs by sulforhodamine B assay; conditions: SK-OV-3, 48 h, read-out: Activity
HCT-15 [15] = assay: Cytotoxicity against human HCT15 cells assessed as cell growth at 10 uM; conditions: read-out: Activity; procedure, shortened: as §2
MDA-MB-435 = assay: Cytotoxicity against human MDA-MB-435 cells assessed as cell growth at 0.001 uM after 48 hrs by sulforhodamine B assay; conditions: MDA-MB-435, 48 h, read-out: Activity
OVCAR-3 = assay: Cytotoxicity against human OVCAR-3 cells assessed as cell growth at 100 nM after 48 hrs by sulforhodamine B assay; conditions: OVCAR-3, 48 h, read-out: Activity
SK-OV-3 [16] = assay: Cytotoxicity against human SKOV3 cells assessed as cell growth at 1 uM after 48 hrs by sulforhodamine B assay; conditions: SK-OV-3, 48 h, read-out: Activity
NCI-H23 = assay: Cytotoxicity against human NCI-H23 cells assessed as cell growth at 10 uM; conditions: read-out: Activity; procedure, shortened: as §1
SK-MEL-5 = assay: Cytotoxicity against human SK-MEL-5 cells assessed as cell growth at 100 nM after 48 hrs by sulforhodamine B assay; conditions: SK-MEL-5, 48 h, read-out: Activity
NCI-H460 = assay: Cytotoxicity against human NCI-H460 cells assessed as cell growth at 0.01 uM after 48 hrs by sulforhodamine B assay; conditions: NCI-H460, 48 h, read-out: Activity
EKVX [17] = assay: Cytotoxicity against human EKVX cells assessed as cell growth at 10 uM after 48 hrs by sulforhodamine B assay; conditions: read-out: Activity
HT-29 [18] = assay: Cytotoxicity against human HT-29 cells assessed as cell growth at 1 uM after 48 hrs by sulforhodamine B assay; conditions: HT-29, 48 h, read-out: Activity
SNB-75 [19] = assay: Cytotoxicity against human SNB75 cells assessed as cell growth at 10 uM after 48 hrs by sulforhodamine B assay; conditions: SNB-75, 48 h, read-out: Activity
HT-29 [20] = assay: Cytotoxicity against human HT-29 cells assessed as cell growth at 0.001 uM after 48 hrs by sulforhodamine B assay; conditions: HT-29, 48 h, read-out: Activity
PC-3 = assay: Cytotoxicity against human PC3 cells assessed as cell growth at 0.01 uM after 48 hrs by sulforhodamine B assay; conditions: PC-3, 48 h, read-out: Activity
SNB-75 [21] = assay: Cytotoxicity against human SNB75 cells assessed as cell growth at 100 nM after 48 hrs by sulforhodamine B assay; conditions: SNB-75, 48 h, read-out: Activity
UO-31 = assay: Cytotoxicity against human UO31 cells assessed as cell growth at 1 uM after 48 hrs by sulforhodamine B assay; conditions: UO-31, 48 h, read-out: Activity
DU-145 = assay: Cytotoxicity against human DU145 cells assessed as cell growth at 10 uM; conditions: read-out: Activity; procedure, shortened: as §2

COc1cc(C)cc(-c2c(-c3ccnc(-c4ccc(N(C)C)cc4)c3)cnn2CC#N)c1 showed a growth at 10 µM (SW-620) of 16.6%, a growth at 0.01 µM (SF-268 [1]) of 29% and a growth at 1 µM (U-251) of 6%. It also gave a growth at 0.1 µM (UACC-257) of 41%, a growth at 0.01 µM (NCI-H522) of -7% and a growth at 1 µM (IGROV-1 [2]) of 9%. The growth at 0.01 µM (HL-60(TB)) was 52%, the growth at 0.01 µM (KM12) was 20% and the growth at 0.1 µM (SNB-19) was 27%. For the same compound, the growth at 10 µM (SF-268 [3]) was 20%, the growth at 10 µM (IGROV-1 [4]) was 20.1% and the growth at 0.001 µM (NCI/ADR-RES [5]) was 96%. It also gave a growth at 1 µM (NCI/ADR-RES [6]) of 7%, a growth at 10 µM (EKVX [7]) of 45.8% and a growth at 0.001 µM (EKVX [8]) of 97%. For the same compound, the growth at 0.1 µM [9] was 23%, the growth at 10 µM (SK-OV-3 [10]) was -3.63% and the growth at 0.01 µM (IGROV-1 [11]) was -3%. The growth at 10 µM [12] was 30.8%, the growth at 1 µM (HCT-15 [13]) was 9% and the growth at 0.001 µM (SK-OV-3 [14]) was 102%. The growth at 10 µM (HCT-15 [15]) was 8.33%, the growth at 0.001 µM (MDA-MB-435) was 88% and the growth at 0.1 µM (OVCAR-3) was -20%. For the same compound, the growth at 1 µM (SK-OV-3 [16]) was 36%, the growth at 10 µM (NCI-H23) was -10.3% and the growth at 0.1 µM (SK-MEL-5) was -21%. The growth at 0.01 µM (NCI-H460) was 35%, the growth at 10 µM (EKVX [17]) was 2% and the growth at 1 µM (HT-29 [18]) was -51%. For the same compound, the growth at 10 µM (SNB-75 [19]) was 11%, the growth at 0.001 µM (HT-29 [20]) was 94% and the growth at 0.01 µM (PC-3) was 30%. The growth at 0.1 µM (SNB-75 [21]) was 6%, the growth at 1 µM (UO-31) was 12% and the growth at 10 µM (DU-145) was 3.17%.
